FN deposit inh: inhibitors of fibronectin matrix deposition, primary screen, AH1F cells, Alexa488-fibronectin fluorescence, plate reader; 350,000 tested, 0.086% active; AH1F fibroblasts, overnight; AID 743247, 2014; inhibition, % at 12.6 µM;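 active = mean inhibition across replicates of 30% or more, regardless of how many single replicates reach that level; inconclusive = mean under 30% yet at least half of replicates reach 30%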;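 note: positive control wells lacked labelled fibronectin entirely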
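Assay system: AH1F fibroblasts / Quantity: 10000 cells per well / Medium: DMEM plus 2% serum, read in PBS / Reagent: labelled fibronectin 24 nM / Dosing: single dose, pinned / Times: 1 h cell attachment, overnight exposure to compound and label / Signal: fluorescence, ex 485 nm, em 525 nm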
Glyco luc inh: increase of ERlucT glycosylation luciferase signal, primary screen, N-linked glycosylation inhibitor project, D54 ERlucT cells, luminescence, set 2 | AID 588692, 2011 | reporter increase, % at 12.5 µM | 360,000 tested, 0.23% active | D54 ERlucT glycosylation luciferase reporter, 24 h; percent of 100 nM tunicamycin response;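 active = mean luciferase reporter signal, scaled so untreated is 0 and the glycosylation-blocking control 100, at or above a set limit in every replicate; inconclusive = mean reaches the limit but not every replicate does; inactive = mean below the limit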;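 note: luciferase carries N-glycosylation sites so blocking glycosylation raises the light; 0% = median of neutral control wells and 100% = median of 100 nM tunicamycin wells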
RAD54 inh: inhibitors of human RAD54 branch migration, primary screen, biochemical, fluorescence, single point | AID 602329, 2012 | inhibition, % at 10.4 µM | 360,000 tested, 0.14% active | RAD54 Holliday junction branch migration, FAM/BHQ fluorescence;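 active = mean normalized replicate activity at least 40 and at least half of replicates scoring 40 or more; inconclusive = only one of the two criteria met; inactive = mean below 40 and under half of replicates reaching 40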;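 note: 0% = median of neutral control wells and 100% = median of positive control wells; inhibitors cause a drop in the FAM fluorescence signal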
Target sequence (Q92698 whole entry, looked up): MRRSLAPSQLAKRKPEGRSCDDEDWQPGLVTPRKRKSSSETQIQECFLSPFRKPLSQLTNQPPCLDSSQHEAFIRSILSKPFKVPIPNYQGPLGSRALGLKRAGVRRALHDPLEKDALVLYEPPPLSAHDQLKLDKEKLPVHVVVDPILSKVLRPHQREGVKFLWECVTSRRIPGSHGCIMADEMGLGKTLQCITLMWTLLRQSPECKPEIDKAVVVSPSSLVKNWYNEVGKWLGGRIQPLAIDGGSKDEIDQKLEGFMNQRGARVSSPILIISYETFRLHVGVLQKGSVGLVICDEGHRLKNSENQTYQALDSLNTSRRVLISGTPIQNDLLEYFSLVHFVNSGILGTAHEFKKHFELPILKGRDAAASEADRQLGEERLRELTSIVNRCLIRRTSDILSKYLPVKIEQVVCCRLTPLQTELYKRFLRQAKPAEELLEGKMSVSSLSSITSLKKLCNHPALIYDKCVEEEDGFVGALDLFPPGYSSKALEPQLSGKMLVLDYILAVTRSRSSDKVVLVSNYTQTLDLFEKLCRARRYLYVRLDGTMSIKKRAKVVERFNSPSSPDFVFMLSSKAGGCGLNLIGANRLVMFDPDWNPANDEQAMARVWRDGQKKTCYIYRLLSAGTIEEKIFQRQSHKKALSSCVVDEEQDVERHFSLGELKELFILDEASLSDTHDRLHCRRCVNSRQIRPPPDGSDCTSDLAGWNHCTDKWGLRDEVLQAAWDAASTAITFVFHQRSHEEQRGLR
MLL AF4-AF9 inh: inhibitors of AF4 peptide binding to AF9, primary screen, biochemical, AlphaScreen, biotin-AF4 peptide, FLAG-AF9, single point; inhibition, % at 10 µM; Protein AF-9 (Homo sapiens), P42568; 350,000 tested, 0.47% active;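 active = every replicate reaching a set inhibition limit, whatever the replicate mean, cut at about 25% in these data; inconclusive = mean inhibition reaches that limit but some replicates miss it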;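 note: 0% = plate neutral control median and 100% = total signal loss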
RAD52 inh: RAD52 DNA annealing inhibitors, primary screen, biochemical, FRET, single point, set 2. recombinant RAD52 DNA annealing, FRET fluorescence. inhibition, % at 18.7 µM. DNA repair protein RAD52 homolog (Homo sapiens), P43351. 360,000 tested, 0.46% active;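 active = every replicate showing at least 50% inhibition; inconclusive = mean inhibition at least 50% but not in every replicate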
An asterisk follows results filed as active; ? = inconclusive; . = no result shown; ! = a repeat was not active. Only some compounds are listed: those with a hit (about 0.92% of all), similar ones and a draw of the others.

SMILES	FN deposit inh	Glyco luc inh	RAD54 inh	MLL AF4-AF9 inh	RAD52 inh
CCN1CCN(C(=O)c2ccc3c(c2)N(Cc2ccccc2)C(=O)c2ccccc2S3=O)CC1 (centres undefined)	-7.1	-0.8	-11.6	49.5*	2.1
Cc1cc(NC(=O)CSc2nc3sc(C)c(C)c3c(=O)n2C2CCCC2)no1	.	27.4*	6.1	2.4	-3.5
COc1cccc(C(NC(C)=O)c2ccc3cccnc3c2O)c1 (centres undefined)	15.4	-7.4	-0.6	26.1*	-9.2
Cc1ccc(NC(=O)COC(=O)c2cc(Cl)ccc2[N+](=O)[O-])c(C)c1	30.3*	0.0	.	0.5	6.9
COc1ccc(CN2CC3(C2)CN(C(=O)CN(C)C)[C@H](CO)c2[nH]c4cc(OC)ccc4c23)cc1	.	.	.	12.1	68.7*
COc1ccc2c3c(n(C)c2c1)[C@@H](CO)N(CC1CC1)CC31CN(Cc2ccc(F)cc2)C1	13.4	.	.	29.8*	38.0
C[C@@H]1CN([C@H](C)CO)C(=O)c2ccccc2-c2ccccc2CO[C@@H]1CN(C)S(=O)(=O)c1ccccc1F	4.8	.	.	.	.
C(=N\N1CCN(Cc2ccccc2)CC1)/c1ccccc1	-0.9	0.2	.	-65.8	-12.2
O=C1C=CC2(C=C1)O[C@H](Cc1ccccc1)[C@@H](Cc1ccccc1)O2	41.4*	-17.8	.	3.2	7.7
CC=Cc1ccc2n(c1=O)C[C@H]1[C@H](CO)[C@@H](C(=O)NCc3ccc4c(c3)OCO4)[C@@H]2N1C(=O)C1CC1 (mixture of isomers)	.	.	8.5	2.4	58.1*
C[C@H]1CN([C@@H](C)CO)C(=O)c2cc(C#CC3CCCC3)cnc2O[C@H]1CN(C)Cc1ccncc1	-10.2	.	-3.7	1.0	14.4
COc1ccc(NC(=O)Nc2cccc3c2O[C@@H](CN(C)S(=O)(=O)c2ccccc2)[C@H](C)CN([C@@H](C)CO)C3=O)cc1	.	.	-4.0	1.9	0.9
Cc1ccc(C=Nc2ccc(N(C)C)cc2)o1	.	-18.5	8.9	58.5*	16.0
Cc1ccc(Nc2nc(N)nc(CN3CCc4ccccc4C3)n2)cc1	-12.4	4.6	-0.2	.	.
CC(C)[C@H]1CC[C@@H](C)C(C(=O)c2ccccc2)C1=O (some centres undefined)	-2.0	1.1	3.1	57.6*	-8.6
O=C(N[C@H]1CC[C@@H](CC(=O)N2CCc3ccccc3C2)O[C@@H]1CO)C1CCOCC1	4.1	.	1.9	.	.
Nc1cccc2nc3ccccc3cc12	-10.1	?	105.7*	-0.1	.
C[C@H](CO)N1C[C@H](C)[C@@H](CN(C)C(=O)CCN(C)C)OCc2ccccc2-c2ccccc2C1=O	-2.4	.	.	.	.
O=C(CN1CCOCC1)NCC[C@@H]1CC[C@@H](NC(=O)c2ccc3c(c2)OCO3)[C@@H](CO)O1	-4.5	.	-3.3	0.6	8.8
CC(=O)Nc1ccc2c(c1)CC(=O)N(C)C[C@@H](C)[C@@H](CN(C)C(=O)NC(C)C)O2	0.2	.	.	.	.
CC(C)CC#Cc1ccc2c(c1)O[C@@H](CN(C)S(=O)(=O)c1ccc(F)cc1)[C@H](C)CN([C@@H](C)CO)S2(=O)=O	-2.0	.	-0.1	1.9	16.8
Cc1ccc(S(=O)(=O)Nc2cc(-c3nn(C)c(=O)c4ccccc34)ccc2N2CCOCC2)cc1	.	45.2*	-2.1	.	1.8
COc1ccc(C#Cc2ccc([C@@H]3[C@@H](CO)N4CCCCN(Cc5ccccc5F)C[C@H]34)cc2)cc1	.	.	26.6	29.2*	-4.4
CCCN(C)C[C@@H]1OCCCC[C@H](C)Oc2ccc(N(C)C)cc2C(=O)N([C@H](C)CO)C[C@@H]1C	.	.	-0.6	7.9	8.3
CCCCCn1c(=N)n(CC(O)COc2ccccc2OC)c2ccccc21 (centres undefined)	4.4	0.9	3.0	50.0*!	12.3
SMILES	FN deposit inh	Glyco luc inh	RAD54 inh	MLL AF4-AF9 inh	RAD52 inh
C[C@H]1CC=CC[C@@H](c2ccc3c(c2)OCO3)NC(=O)[C@H](Cc2ccccc2)N(C)C(=O)c2ccccc2O1 (mixture of isomers)	-8.2	.	.	.	.
Cc1cc(N=Cc2c(O)n(-c3ccc(C)c(C)c3)c(=O)c3ccccc23)no1	-1.1	.	.	.	.
CN=c1scc(-c2ccccc2F)n1/N=C/c1ccc(O)c(O)c1O	11.7	-5.2	-4.3	?	-9.8
CC(=O)N1CCC(C(=O)NCCOc2cccc(C)c2)CC1	1.0	2.0	1.8	26.4*	-3.6
C[C@@H]1CN([C@H](C)CO)C(=O)c2cc(N(C)C)ccc2O[C@@H]1CN(C)Cc1ccc(Oc2ccccc2)cc1	4.9	.	4.2	51.5*	16.7
C[C@@H](O)C1NC(=O)[C@H](CCCCN)NC(=O)c2cc([N+](=O)[O-])cc(F)c2NCCCC[C@@H](C(N)=O)NC1=O (some centres undefined)	.	0.8	54.4*	.	.
Cc1cc(C)n2ncc(C(=O)NCc3ccccc3)c2n1	2.8	-1.8	3.4	.	.
COc1ccc(C(=O)N/N=C/c2sc(N3CCOCC3)nc2-c2ccccc2)cc1OC	7.4	7.8	14.1	26.9*	-29.0
COc1ccc2c(-c3cc4ccc(OCc5ccc(F)cc5)cc4oc3=O)cc(=O)oc2c1	-0.9	36.7*	.	1.3	-14.7
CCC(=O)Nc1ccc2c(c1)C(=O)N(C)C[C@H](OC)[C@@H](C)CN(C(=O)c1ccccn1)[C@H](C)CO2	-5.5	.	-2.2	31.7*	-1.9
COc1ccc(C2CC(=O)Oc3c(C(CCN4CCCCC4)c4ccc(N(C)C)cc4)c(OC)cc(OC)c32)cc1 (centres undefined)	-7.5	-1.3	4.3	44.2*	18.7
CO[C@@H]1CN(C)C(=O)c2ccc(NS(C)(=O)=O)cc2OC[C@H](C)N(Cc2cccnc2)C[C@H]1C	-8.7	.	.	-1.7	3.8
COc1ccc2c3c([nH]c2c1)[C@@H](CO)N(C(=O)CC1CC1)CC31CCN(C(=O)CC2CC2)CC1	.	.	.	.	13.3
COc1nc(-c2ccccc2)ncc1S(=O)(=O)c1ccccc1	15.0	-1.0	.	-2.8	-18.3
C[C@H]1CN([C@@H](C)CO)S(=O)(=O)c2ccc(-c3cccnc3)cc2O[C@H]1CN(C)C(=O)c1ccc2c(c1)OCO2	4.1	.	6.9	3.5	4.8
COc1cc(Cl)c(C)cc1NC(C)C(=O)Nc1cc(C(F)(F)F)ccc1N1CCOCC1 (centres undefined)	-1.8	-3.7	.	.	.
Cc1ccc(S(=O)(=O)N2CC3(C)CN(S(=O)(=O)c4ccc(C)cc4)CC(C)(C2)C3=O)cc1	33.6*	1.4	-8.3	.	.
C[C@H](CO)N1C[C@H](C)[C@@H](CN(C)C(=O)Nc2ccccc2)Oc2ncc(-c3cccnc3)cc2C1=O	.	.	8.1	-2.8	6.4
Cc1cc(=O)n2c3c(c4c(cc13)c(CN(C)C)cc(=O)n4C)OC2	10.3	31.2*	.	-2.7	34.8

Bioassay records: PubChem BioAssay, Broad Institute
